Source: PubChem BioAssay
Many of the other results were omitted from the sample, so hits are more common in it than they were.
Hsp70 act: Hsp70 transcriptional activation, primary screen; HeLa Hsp70 promoter luciferase reporter, luminescence; scaled: vehicle 0, proteasome-inhibitor control 100%; activation, % at 10 µM; hit rate 0.04% among 200,000; AID 1203;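 active = activation above the mean across all tested compounds plus 3 SD, cutoff set per campaign, cut at about 5.5% in these data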
L major viab: Leishmania major promastigote growth inhibition | Leishmania major promastigotes, resazurin fluorescence viability | inhibition, % at 10 µM | hit rate 9% among 200,000 | AID 1063; in the data active = inhibition above about 50%;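 also: promastigotes grown with compound for 44 hours at 28 °C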
T cruzi repl: T. cruzi replication inhibition; hit rate 1.4% among 300,000; inhibition, % (no concentration beside the values); T. cruzi beta-gal in NIH3T3, luminescence, 90 h;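 active = mean inhibition across valid replicates above about 55%, limit read from the data; inconclusive = mean below that limit but half or more replicates reach it; inactive = mean below it, under half of replicates reach it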;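 also: signal also drops with host cell toxicity which is not excluded here; higher percent means less beta-gal luminescence so fewer parasites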
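System – NIH/3T3 host cells with β-galactosidase reporter T. cruzi · Doses – single 50 nL compound addition per well in DMSO · Reagent – 5000 T. cruzi trypomastigotes/well · Medium – Low-serum DMEM with 2% FBS · Timing – ≥90 h infection period, 3 h prior cell attachment · Evaluation – parasite load inhibition, % · Technique – GalScreen luminescence, 60 min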
HSF1 inhib: HSF1 inhibition; NIH3T3-HGL HSE-luciferase, MG132-induced, luminescence 8 h; active compounds read low; activity change, negative = inhibition, % at 7.5 µM (by protocol); hit rate 0.77% among 300,000; AID 2098;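 active = more than half of replicate wells show activity change below -50%, luminescence cut by over half; inconclusive = some wells, but at most half, below -50%; inactive = no replicate well below -50%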;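 also: luciferase reports HSF-1 transcriptional activity via heat shock element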
HSF1 activator: increases HSF-1 driven luciferase reporter signal; NIH3T3-HGL HSF-1 luciferase reporter, MG132, 8 h; 100% = twice DMSO control signal; activation, % at 9 µM; hit rate 1.7% among 300,000;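 active = mean replicate activation of at least 50% with a set share of replicates each reaching 50%; inconclusive = only one of those two conditions met; inactive = mean below 50% and too few replicates reaching it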
Each line names hits and unclear results; the compound was inactive in the other large screens.

Cc1cc(C)c2ccc(=O)n(CC(=O)N/N=C/c3ccccc3Cl)c2n1	none (no result: Hsp70 act, L major viab)
Cc1ccc(N/C(N)=N/c2nc3c(c(=O)[nH]2)CCCC3)c(C)c1	none
O=C(CSc1nnc(-c2cccc(Br)c2)o1)N1CCOCC1	none (no result: Hsp70 act, L major viab)
COCCn1c(=NC(=O)c2ccc(S(=O)(=O)N3CCCc4ccccc43)cc2)sc2cc(S(C)(=O)=O)ccc21	L major viab 100
COc1cccc(/C=C/C(=O)c2cccc([N+](=O)[O-])c2)c1OC	L major viab 100.1, HSF1 activator 58.2
CCn1nc(C(=O)OCC(=O)Nc2nc(-c3ccc(OC)cc3)cs2)c2ccccc2c1=O	HSF1 activator 77.0
Cc1ccc(-n2c(-c3cc(-c4ccco4)[nH]n3)n[nH]c2=S)c(Br)c1	none (no result: Hsp70 act, L major viab)
Cc1ccc(-c2nn(C(C)(C)C)c3ncnc(NS(=O)(=O)c4ccc([N+](=O)[O-])cc4)c23)cc1	T cruzi repl 56.4
OCC[C@@H]1C[C@H](O)[C@@H](O)[C@]2(Cc3ccccc3O2)O1	none (no result: Hsp70 act, L major viab)
CCN1CCN(c2ccc(S(=O)(=O)N3CCCCC3)cc2NC(=O)COc2ccc(F)cc2Cl)CC1	T cruzi repl 63.9 (no result: Hsp70 act, L major viab)
COc1ccc(CCNC(=O)Cc2cccs2)cc1	L major viab 56, HSF1 inhib -55
COc1cc(CNC(=O)c2ccc3c(c2)S(=O)(=O)c2ccccc2C3=O)cc(OC)c1	none (no result: Hsp70 act, L major viab)
Cn1cc(CN2CCCC(C(=O)c3cc(F)ccc3F)C2)c2ccccc21 (stereo not given)	L major viab 88
COc1ccc(C(=O)c2c(NC(C)=O)sc3c2CCN(C(=O)OC(C)(C)C)C3)cc1	none (no result: Hsp70 act, L major viab)
CC1(C)CC(=O)C2=C(C1)C(c1cn(-c3ccccc3)nc1-c1ccccc1)C(C#N)=C(N)O2 (stereo not given)	L major viab 79
CCC1CCCCN1C(=O)Nc1cc(Cl)ccc1OC (stereo not given)	none
Cc1ccc(C(=O)c2oc3nc(C)cc(C)c3c2N)cc1	L major viab 64.4
CCOc1ccc(CNc2nnnn2C)cc1	none (no result: Hsp70 act, L major viab)
COCCCNCC#CCOc1ccc(OC)cc1	none
O=C(Nc1nnc(CCc2ccccc2)s1)c1cccc(F)c1	none (no result: Hsp70 act, L major viab)
COc1cccc(CN(C)C(=O)COc2ccc(C(=O)c3ccc(Cl)cc3)cc2)c1OC	none (no result: Hsp70 act, L major viab)
COc1ccc(-c2csc(NC(=S)NC(=O)c3ccco3)n2)cc1	HSF1 activator 52
O=c1c2oc3ccccc3c2[nH]c(=S)n1-c1ccc(F)cc1	none
Cc1ccc(NC(=O)/C=C/c2cccs2)c([N+](=O)[O-])c1	HSF1 activator 63
CSCCC(NC(=O)COc1ccccc1)C(=O)N1CCCC(C(F)(F)F)C1 (stereo not given)	none (no result: Hsp70 act, L major viab)
Cc1[nH]n(-c2ccccc2)c(=O)c1N=Nc1cccc([N+](=O)[O-])c1	T cruzi repl 61 (no result: Hsp70 act, L major viab)
O=C(Nc1ccccc1)NC1CCN(Cc2ccccc2)CC1	none
Cc1ccc(NC(=S)Nc2ccc3nc(-c4ccccn4)c(-c4ccccn4)nc3c2)cc1C	L major viab 71.8 (no result: T cruzi repl, HSF1 inhib, HSF1 activator)
C=CCn1c(C)cc(C(=O)CSc2nnc(NC(C)C)s2)c1C	HSF1 inhib -59
CCc1ccc(CN2CCC(n3nccc3NC(=O)Cc3ccccc3)CC2)o1	none (no result: Hsp70 act, L major viab)
COCCn1nnnc1C(c1cccs1)N1CCN(c2nc3ccccc3s2)CC1 (stereo not given)	L major viab 95
Cc1nc([N+](=O)[O-])c(Br)n1Cc1ccccc1	HSF1 activator 77 (no result: Hsp70 act, L major viab)
CCn1c(/C=C2\C(=O)N(C(C)C)c3ccccc32)nc2ccccc2c1=O	none (no result: Hsp70 act, L major viab)
c1ccc(-n2c(-c3cccs3)nc3nc4ccccc4nc32)cc1	none
CCCc1nc2ccc(NC(=O)c3cccs3)cc2c(=O)n1Cc1ccccc1Cl	L major viab 50, HSF1 activator 61
O=C(CCNC(=O)c1ccccc1Cl)Nc1nc(-c2ccc3ccccc3c2)cs1	L major viab 80.0, T cruzi repl 55.9
CCC(Oc1cc(Cl)ccc1Cl)C(=O)NNC(=O)CCC(=O)O (stereo not given)	none
CC(C)N1CCN(Cc2coc3ccccc3c2=O)CC1CCO (stereo not given)	none (no result: HSF1 inhib, HSF1 activator)
COc1ccc(-n2nc([N+](=O)[O-])c(=NCCc3ccc(OC)c(OC)c3)n2O)cc1	L major viab 94
CCOC(=O)c1oc2ccc(S(=O)(=O)n3nc(-c4cc(OC)c(OC)c(OC)c4)cc3N)cc2c1C	L major viab 64
COc1ccc(/C=C2\SC(=O)N(CCNC(=O)C3CCN(S(=O)(=O)c4cccs4)CC3)C2=O)cc1	L major viab 64
C=CCN(C(=O)c1ccc(Cl)cc1)c1ccccc1C(=O)NCC(=O)O	none (no result: Hsp70 act, L major viab)
COc1cc(C(=S)N2CCCC2)cc(Cl)c1OCC(=O)Nc1ccc(C)cc1C	none
O=C(N/N=C\c1cc(Cl)ccc1O)c1ccc(S(=O)(=O)N2CCCCC2)cc1	L major viab 98
O=C(c1ccccc1Br)N1CCCC(c2nc(-c3cccs3)no2)C1 (stereo not given)	none
CN1C(=O)Cc2cc(S(=O)(=O)Nc3ccc(N4CCOCC4)cc3)ccc21	none (no result: Hsp70 act, L major viab)
Cc1cccc(OCC(=O)Nc2ccc3c(c2)OCO3)c1C	L major viab 73
NC(=O)CSCc1cccc(Br)c1	none
CCOC(=O)Cc1csc(SCC(=O)Nc2cccc(Cl)c2)n1	HSF1 activator 58
COc1cc(C)ccc1OCCOCCN(C)Cc1ccccc1	L major viab 91
COC(=O)C1=C(C(=O)OC)C(c2cc(Br)ccc2O)c2sc(=O)[nH]c2S1 (stereo not given)	L major viab 65 (no result: T cruzi repl, HSF1 inhib, HSF1 activator)
COc1ccc(NC(=O)c2sc3nc(N4CCOCC4)c4c(c3c2N)CC(C(C)C)OC4)c(OC)c1 (stereo not given)	none (no result: Hsp70 act, L major viab)
NS(=O)(=O)c1ccc(NC(=O)c2cccc(Cl)c2)cc1	none (no result: Hsp70 act, L major viab)
N#CCCN(CCC#N)S(=O)(=O)c1ccc(C(=O)Nc2nc(-c3ccccc3)c(C(=O)c3ccccc3)s2)cc1	none (no result: Hsp70 act, L major viab)
COc1ccc(C(=O)NC(=S)N(C)C2CCCCC2)cc1Br	T cruzi repl 60 (no result: Hsp70 act, L major viab)
CC(=O)N1N=C(c2ccc(C)cc2)CC1c1ccco1 (stereo not given)	none
COc1ccccc1CN1CCN(Cc2nc(Cc3ccccc3)no2)CC1	T cruzi repl 63
Cc1csc(N/N=C/c2c(F)cccc2Cl)n1	none (no result: Hsp70 act, L major viab)
O=C(/C=C/c1cccc([N+](=O)[O-])c1)c1ccco1	none (no result: Hsp70 act, L major viab)
CCOC(=O)c1c(C)[nH]c(C)c1C(=O)COC(=O)c1cccc(S(=O)(=O)NC)c1	L major viab 80.3
Cc1cc(Nc2cccc(F)c2)nc(NCc2ccccc2)n1	L major viab 100
C=CCn1c(C)cc(C(=O)COc2ccc(C)nc2[N+](=O)[O-])c1C	HSF1 inhib -54
COc1ccccc1COCC(O)CNCCc1ccc(C(F)(F)F)cc1 (stereo not given)	none (no result: Hsp70 act, L major viab)
